MT stabilize HCS = microtubule stabilizers in HeLa cells | HeLa tubulin immunostaining HCS, 24 h; share of cells brighter than vehicle mean+2SD | % tubulin-high responders, % at 10 µM | actives 0.83% (n = 200,000) | AID 2205;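 active = plate Z-score above 3 for both tubulin-high and condensed-nucleus cell shares, with cell loss under 80%, at 10 µM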;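 also: anti alpha tubulin signal scored within the nucleus-defined area of each cell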
b-catenin transl = modulators of beta-catenin nuclear translocation; nuclear translocation activity, % at 5 µM; actives 0.3% (n = 190,000); AID 1665; HeLa beta-catenin nuclear translocation, immunofluorescence imaging;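 active = nuclear translocation activity above 50% at 5 µM, with a well cell count of 50 or more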;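 also: per-cell ratio of nuclear to cytoplasmic median beta-catenin stain intensity; plate controls were DMSO negative control for no effect and GSK-3 inhibitor IX positive control for full effect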
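Technique: fluorescence imaging of beta-catenin antibody stain plus DAPI / Material: human HeLa cell line / Incubation: compound treatment 24 h, 37°C, 5% CO2 / Read-out basis: % activation of per-cell nuclear versus cytoplasmic median beta-catenin signal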
Efa HMGR inh = inhibitors of class II HMG-CoA reductase from Enterococcus faecalis; actives 0.41% (n = 190,000); inhibition, % at 10 µM; purified E. faecalis HMGR, NADPH absorbance 340 nm kinetic;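 active = inhibition above a set limit, the median over all tested compounds plus 3 SD, cut at about 9.5% in these data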;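 also: enzyme runs in reverse so mevalonate oxidation gives rising NADPH absorbance; 0% = complete reaction with DMSO and 100% = background rate lacking mevalonate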
Tb hexokinase = blocks Trypanosoma brucei hexokinase 1 activity. recombinant TbHK1, G6PDH-coupled NADH A340. inhibition, % at 10 µM. actives 0.11% (n = 220,000);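 active = inhibition of 50% or more in the single-dose primary screen; inactive = inhibition below 50%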
EP2 mod = modulates human prostaglandin E2 receptor EP2 signaling. P43116. induction, % at 25 µM. actives 0.83% (n = 260,000). EP2-expressing cells, cAMP HTRF FRET, PGE2 co-stimulation. AID 940;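 active = compounds whose cAMP rise, as percent of the full-agonist control response, exceeds 60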;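 also: rat C6 glioma line stably carrying human EP2 under a CMV promoter; the protocol text gives 20 µM as final concentration; 100% = response of wells given 1 µM PGE2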
Target sequence (P43116 whole entry, looked up): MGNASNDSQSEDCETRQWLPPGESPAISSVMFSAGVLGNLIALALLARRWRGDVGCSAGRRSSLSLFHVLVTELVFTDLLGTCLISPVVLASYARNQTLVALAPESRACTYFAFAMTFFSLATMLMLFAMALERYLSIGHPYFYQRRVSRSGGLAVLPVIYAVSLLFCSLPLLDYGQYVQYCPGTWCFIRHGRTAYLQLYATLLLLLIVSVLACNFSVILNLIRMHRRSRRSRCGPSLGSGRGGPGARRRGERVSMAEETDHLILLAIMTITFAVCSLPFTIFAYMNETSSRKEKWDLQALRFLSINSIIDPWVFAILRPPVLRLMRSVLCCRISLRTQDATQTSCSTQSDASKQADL
EP2 antag = blocks the human prostaglandin E2 receptor EP2. actives 0.52% (n = 260,000). inhibition, % at 25 µM. P43116. C6 glioma cells expressing human EP2, cAMP TR-FRET; cells stimulated with saturating PGE2;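 active = percent inhibition above 40 after rounding to a whole number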;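 also: rat C6 glioma host cells with rolipram phosphodiesterase inhibitor present; the protocol text gives 20 µM as final concentration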
Starred values were filed as active, the others as inactive; x = no result shown. Hits are enriched below; roughly 2.4% of the tested compounds scored in any of these assays.

SMILES	MT stabilize HCS	b-catenin transl	Efa HMGR inh	Tb hexokinase	EP2 mod	EP2 antag
Cc1ccc(/C=N/NC(=O)CCn2nc(C)cc2C)c(C)c1	27*	41	-5	-1	-19	4
Cc1nc([N+](=O)[O-])c(Br)n1CC(=O)c1cccc([N+](=O)[O-])c1	3	1	16*	-7	-20	5
O=c1c2ccccc2sn1-c1ccc(S(=O)(=O)N2CCCCC2)cc1	3	x	x	3	x	13
COc1cccc(N2CC(=O)N(c3cccc(OC)c3)CC2=O)c1	4	-4	9.7*	1	14	15
CC(=O)Nc1ccc(NC(=O)C2CCCN(S(=O)(=O)c3ccc(C)cc3)C2)cc1 (stereo not given)	x	x	x	x	-29	10
COc1ccc(NC(=O)CSc2nc(N)c3c(C)c(C)sc3n2)cc1OC	x	x	x	x	7	13
COc1ccc2oc(=O)c(C(=O)Nc3ccccc3C(F)(F)F)cc2c1	x	x	x	x	16	14
CSc1ncnc2c1ncn2CC(=O)[C@@H]1CC[C@@H]2[C@H]3CCC4=CC(=O)CC[C@@]4(C)[C@@H]3CC[C@]21C	x	x	x	x	14	64*
NS(=O)(=O)C1=C(Cl)CC2=NC(CCC(=O)O)=NS(=O)(O)=C2C1	x	x	x	x	11	45*
CCOc1ccc(-c2cc(-c3ccc(OC)c(OC)c3)c(C#N)c(N)n2)cc1	x	x	x	x	80*	12
CC(C)=CCc1c(O)cc(O)c2c(=O)c3c(CC=C(C)C)c(O)ccc3oc12	x	x	x	x	x	42*
Cc1ccc(/C=N/NC(=O)C2CC(=O)N(c3ccccc3)C2)s1 (stereo not given)	9	57*	-2	-18	8	6
O=[N+]([O-])c1ccccc1OCCOCCOc1cccc2cccnc12	2	3	12*	0	-3	4
COC(c1ccccc1)c1nnc(CCC(=O)NCc2ccc3ncccc3c2)o1 (stereo not given)	3	-1	-1	-4	35	9
CCOC(=O)C1=c2s/c(=C\c3ccncc3)c(=O)n2C(N)=C(C(=O)OC)C1c1ccncc1 (stereo not given)	5	-2	4	-14	39	6
Cc1ccc(S(=O)(=O)NCc2c(Cl)cccc2Oc2ccccc2)cc1	x	0	x	8	69*	10
CCCCc1n[nH]c(=S)n1Cc1ccccc1	5	-4	-3	0	19	11
COc1cc(NS(=O)(=O)c2ccc(C)cc2)ccc1-n1cnnn1	2	-2	-1	4	21	153*
NS(=O)(=O)c1ccc(-c2ccc(/C=C3\C(=O)Nc4cc(Cl)ccc43)o2)cc1	10	7	4	-11	-44	7
COc1ccc(-c2cc(-c3ccc(C)cc3)nc(N)c2C#N)cc1OC	x	x	x	x	-133	11
COC(=O)Cn1cc(C#N)c2ccccc21	3	0	-11	-5	3	13
CN(C)CCCNC(=O)c1cc(C(=O)C2CCCCC2)c[nH]1	4	2	17*	3	-4	5
O=C(O)/C(=C\c1cccs1)c1ccccc1	2	1	12*	-4	4	15
COc1cccc(Nc2nc(-c3ccc4c(c3)OCCO4)cs2)c1	34*	5	0	6	6	10
CC(C)[C@@H](Cn1nc(-c2ccc(F)c(F)c2)ccc1=O)NC(=O)c1ccccn1	x	x	x	x	-29	x
SMILES	MT stabilize HCS	b-catenin transl	Efa HMGR inh	Tb hexokinase	EP2 mod	EP2 antag
CCc1ccc2c(c1)cc(C)c1nnc(SCC(=O)NNC(=O)c3ccc(OC)cc3)n12	x	x	x	x	-45	9
CCOC(=O)C1=C(N)n2c(s/c(=C/c3ccco3)c2=O)=C(C(=O)OC)C1c1ccco1 (stereo not given)	46*	-4	0	-20	17	17
COc1cc(C(=O)Nc2nc(C)c(Cc3ccc4c(c3)OCO4)s2)cc(OC)c1OC	15*	16	1	-8	-8	7
COc1cc(/C=N/NC(=O)c2ccccc2Cl)ccc1Oc1ccc([N+](=O)[O-])cn1	17*	2	3	-11	-32	4
CSc1ccc(C(=O)C2CCCN(Cc3ccc(N4CCNC4=O)cc3)C2)cc1 (stereo not given)	14*	7	-3	-22	7	8
CCCCCn1c(N2CCN(c3cccc(Cl)c3)CC2)nc2c1c(=O)[nH]c(=O)n2C	5	-1	-7	9	58	11
COc1ccccc1CN(Cc1coc2ccccc2c1=O)CC1CCCO1 (stereo not given)	x	x	x	x	44	3
Cc1ccc(S(=O)(=O)N2CCN=C2c2ccccc2)cc1C	3	0	-5	11	8	11
Cc1nn(C)cc1S(=O)(=O)Nc1ccc(OCCN2CCOCC2)cc1	x	x	x	x	-7	12
CCOC(=O)c1sc(N2C(=O)C(=O)/C(=C(\O)c3ccc(OC)cc3C)C2c2cccnc2)nc1C (stereo not given)	x	x	x	x	4	54*
COc1ccccc1CN1CC[C@@H](NCCCN(C)C)[C@H](O)C1	x	x	x	x	8	5
CCC(c1nnnn1C1CCCC1)N(Cc1ccccc1)Cc1cc2cc(OC)ccc2[nH]c1=O (stereo not given)	x	x	x	x	74*	15
Cn1c(=O)c2c(nc(N3CCNCC3)n2Cc2ccc(Cl)cc2)n(C)c1=O	x	x	x	x	-18	14
COc1ccc(N2CCN(C(=O)CN(c3ccc(F)cc3)S(C)(=O)=O)CC2)cc1	x	x	x	x	38	6
O=C(C1CCC(=O)N1Cc1ccccc1Cl)N1CCN(c2cccc(Cl)c2)CC1 (stereo not given)	2	4	2	-13	x	69*
CCOc1cccc2cc(-c3cn4cc(C)ccc4n3)c(=O)oc12	42*	2	-1	-21	7	13
CCN(CC)c1ccc(NC(=O)c2ccccc2Br)cc1S(=O)(=O)Nc1ccccc1OC	2	x	-6	8	-10	6
CC(C)Oc1ccccc1C1CC(=O)Nc2cc3c(cc21)OCO3 (stereo not given)	21*	-2	-7	1	-3	4
Cc1cc(=O)oc2c3c4c(cc12)OCCN4CCC3	2	-1	-2	-8	-13	11
CN1[C@@H](c2ccccc2)CC(=NO)C[C@H]1c1ccccc1	x	x	x	x	39	42*
CCc1cc2cccc(C)c2nc1SCC(=O)N1CCOCC1	x	x	x	x	7	9
CCCCC[C@H](O)/C=C/[C@@H]1[C@@H](C/C=C\CCCC(=O)O)[C@H]2CO[C@@H]1C2	12	x	11*	17	98*	11
O=C(N/N=C/c1cc(Br)cc(Br)c1O)c1cccc(N2CCCC2=O)c1	3	-2	14*	-6	-30	14
CCN(C(=O)CN1CCN(c2ccccc2)CC1)c1c(N)n(Cc2ccccc2)c(=O)[nH]c1=O	2	-1	-4	3	-40	13
COc1ccc(Cl)cc1NC(=O)C1CCN(c2ncccn2)CC1	x	x	x	x	-34	9

High-throughput results (PubChem)
